KCNK3 inh – human KCNK3 channel inhibition, primary screen; O14649; AID 602410; CHO-KCNK3 thallium flux, FluxOR fluorescence; hits give low values; actives 0.84% (n = 340,000); B-score at 10 µM;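 active = B-score under library mean minus 4 SD, starting fluorescence ratio at most library mean plus 5 SD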;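 also: more negative B-score means stronger inhibition of thallium flux through KCNK3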
Target sequence (O14649 whole entry, looked up): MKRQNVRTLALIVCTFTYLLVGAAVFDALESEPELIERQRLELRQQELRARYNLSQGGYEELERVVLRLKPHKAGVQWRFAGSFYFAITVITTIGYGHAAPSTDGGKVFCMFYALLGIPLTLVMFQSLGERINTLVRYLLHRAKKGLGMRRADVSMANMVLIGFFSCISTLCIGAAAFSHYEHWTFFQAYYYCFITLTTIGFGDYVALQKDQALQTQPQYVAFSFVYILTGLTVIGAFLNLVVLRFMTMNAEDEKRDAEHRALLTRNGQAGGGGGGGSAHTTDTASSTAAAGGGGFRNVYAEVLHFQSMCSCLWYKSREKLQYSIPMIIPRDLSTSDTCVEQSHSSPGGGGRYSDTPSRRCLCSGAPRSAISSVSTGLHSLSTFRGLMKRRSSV
KCNK9 inh-1 – inhibitors of human KCNK9 two-pore domain potassium channel; Q9NPC2; HEK293 KCNK9, FluxOR thallium flux fluorescence; hits give low values; B-score at 10 µM; actives 1.2% (n = 310,000);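 active = ratio B-score over 3 SD below the library mean, with starting fluorescence within 5 SD of its mean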;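 also: negative B-score means less thallium flux so channel inhibition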
KCNQ1 pot – human KCNQ1 channel potentiation or activation; AID 2648; B-score at 10 µM; CHO-K1 KCNQ1, thallium flux FluxOR fluorescence; hits give high values; actives 0.35% (n = 310,000);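 active = fluorescence ratio B-score, a plate-corrected score, at least three library SD, with initial intensity B-score within 5 SD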
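Material: CHO-K1 cells stably expressing KCNQ1. Medium: assay buffer for compound exposure, DMSO matched across wells. Reagent: K+/Tl+ depolarizing stimulus. Compound dosing: single-concentration screen. Times: 37 °C overnight plating, 90-min dark dye load, 20-min compound pretreatment. Technique: FluxOR Tl+ flux fluorescence.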
hERG rescue – compounds protecting human hERG from proarrhythmic drug block | activation (rescue from dofetilide block), less the hit threshold, % at 10 µM | CHO-hERG, FluxOR thallium flux, dofetilide IC70 present | actives 0.51% (n = 310,000) | Q12809;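 active = activation above the mean of controls blocked by dofetilide plus 5 SD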;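 also: thallium influx through hERG after potassium depolarization seen as dye fluorescence rise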
KCNQ1 block – blocks the human KCNQ1 potassium channel; CHO-K1 KCNQ1, FluxOR thallium flux fluorescence; hits give high values; B-score at 10 µM; actives 1.3% (n = 310,000);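 active = compounds whose thallium flux B-score, printed positive for inhibition, exceeds three library SD while starting fluorescence stays within three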;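 also: channel opened by potassium depolarization with thallium stimulus after 20 min compound exposure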
Kir21 inh – Kir2.1 (mouse) channel inhibition; P35561; HEK293-Kir2.1, FluxOR thallium flux fluorescence; hits give low values; B-score at 10 µM; actives 0.85% (n = 310,000); AID 1672;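 active = fluorescence ratio B-score at or below minus 3 SD of library scores, with starting-brightness B-score within 2 SD, cut at about -4.2 in these data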;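 also: channel flux triggered by added potassium and thallium sulfate stimulus; B-score of peak minus minimum fluorescence over baseline after thallium stimulus; more negative B-score means stronger Kir2.1 block with less thallium influx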
hERG inh – blocks human hERG, in counter-screen for Kir2.1 inhibitors; shares compounds with Kir21 inh; hERG-expressing cells, thallium flux; AID 2236; actives 20% (n = 320); inhibition, % at 10 µM;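 also: host cells are CHO cells stably expressing hERG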
KCNK9 inh-2 – tests whether Kir2.1 inhibitors also affect human KCNK9 | shares compounds with Kir21 inh | inhibition, % at 10 µM | actives 5% (n = 320) | KCNK9-expressing cells, ion flux inhibition
Kir2-1 patch inh – mouse Kir2.1 inward rectifier channel inhibition. AID 463252. Kir2.1 cells, automated patch-clamp current inhibition. actives 71% (n = 320). shares compounds with Kir21 inh. inhibition, % at 25 µM
Each line names hits and unclear results; the compound was inactive in the other large screens (follow-up assays come after a bar, where shown). Most compounds without a hit are left out; they make up all but 3.8% or so of the library. Unless noted, no rule for the calls is given here.

O=C(OCCNc1nc(-c2ccccc2)nc2ccccc12)c1cccnc1	none
CCCn1c2c(c(O)c(C(=O)Nc3nc(C)cs3)c1=O)CCCC2	none (no result: KCNK3 inh)
CC(C)CCN(Cc1ccco1)S(=O)(=O)c1csc(C(N)=O)c1	Kir21 inh -8.2 | hERG inh inactive | KCNK9 inh-2 inactive | Kir2-1 patch inh 22%
Cn1c2ccccc2c2cc(/C=N/NC(=O)c3cc(O)cc(O)c3)ccc21	none
CCCN1CCC(NC23CC4CC(CC(C4)C2)C3)CC1	Kir21 inh -9.8 (no result: KCNK3 inh) | hERG inh inactive | KCNK9 inh-2 inactive | Kir2-1 patch inh 41%
C/C=C/c1ccc(OCCCCN(C)Cc2ccccc2)c(OC)c1	Kir21 inh -9.9 | hERG inh 62% | KCNK9 inh-2 inactive | Kir2-1 patch inh 46%
COc1cc(OC)c(OC)cc1CCC(C)NCCC(c1ccccc1)c1ccccc1 (stereo unspecified)	Kir21 inh -11 | hERG inh 68% | KCNK9 inh-2 inactive | Kir2-1 patch inh 5.1%
Cc1c(NC(=O)COC(=O)c2ccc(Br)o2)c(=O)n(-c2ccccc2)n1C	none | hERG inh inactive | KCNK9 inh-2 inactive | Kir2-1 patch inh inactive
OC(CSc1ccccc1Cl)CN1CCN(c2ccc(F)cc2)CC1 (stereo unspecified)	none
COc1ccc(F)cc1S(=O)(=O)N1CC(C)CC(C)C1 (stereo unspecified)	Kir21 inh -6.2 | hERG inh inactive | KCNK9 inh-2 inactive | Kir2-1 patch inh 37%
Cc1cccc(N/N=C/c2ccncc2)c1	none
CN1CCN(Cc2cc(=O)oc3ccc(Cl)cc23)CC1	none
O=C(Nc1ccon1)c1cccc(S(=O)(=O)N2CCCCC2)c1	none
Cc1ccc(CSc2nnc(CCNC(=O)OC(C)(C)C)o2)cc1	Kir21 inh -11 | hERG inh inactive | KCNK9 inh-2 inactive | Kir2-1 patch inh 60%
Cc1c(C(=O)Nc2ccccc2)cn2c(nc3ccccc32)c1C#N	none
Nc1nc(C2CCCN2S(=O)(=O)c2ccc(Cl)cc2)cs1 (stereo unspecified)	Kir21 inh -6.6 | hERG inh inactive | KCNK9 inh-2 inactive | Kir2-1 patch inh 14%
O=C(O)COc1ccccc1Cc1ccccc1	none
COc1ccc(CNCC(O)(c2ccccc2)c2ccccc2)cc1	Kir21 inh -6.2 | hERG inh 46% | KCNK9 inh-2 inactive | Kir2-1 patch inh inactive
O=[N+]([O-])c1ccc(Sc2nccn2Cc2ccccc2)c([N+](=O)[O-])c1	Kir21 inh -7.2 | hERG inh inactive | KCNK9 inh-2 inactive | Kir2-1 patch inh 35%
Clc1ccc(OCCOCCNCc2ccccc2)cc1Cl	Kir21 inh -8.7 | hERG inh 51% | KCNK9 inh-2 inactive | Kir2-1 patch inh 42%
CCCCN(C(=O)c1cccc(-c2ccc(OC(C)=O)cc2)c1)c1c(N)n(CCC)c(=O)[nH]c1=O	none (no result: KCNK9 inh-1, KCNQ1 pot, hERG rescue, KCNQ1 block, Kir21 inh)
CCOC(=O)N1CCN(Cc2cc(=O)oc3cc4c(cc23)CCC4)CC1	none
CCOC(=O)c1c(NC(=O)CCC(=O)O)sc2c1CC(C)(C)OC2	none
C#CC(CO)N(CCN(Cc1ccccc1)C(C#C)CO)Cc1ccccc1 (stereo unspecified)	Kir21 inh -11 | hERG inh inactive | KCNK9 inh-2 inactive | Kir2-1 patch inh 3.9%
O=[N+]([O-])c1cc(C(F)(F)F)ccc1Sc1nccn1Cc1ccccc1	Kir21 inh -8.5 | hERG inh inactive | KCNK9 inh-2 inactive | Kir2-1 patch inh 7.0%
C=CCc1cc(Cl)ccc1OCCOCCNC(C)CC (stereo unspecified)	Kir21 inh -7 | hERG inh inactive | KCNK9 inh-2 inactive | Kir2-1 patch inh 42%
COc1ccc(CN(C)CC(O)COC(c2ccccc2)c2ccccc2)c(OC)c1OC (stereo unspecified)	Kir21 inh -6 | hERG inh 69% | KCNK9 inh-2 inactive | Kir2-1 patch inh inactive
O=[N+]([O-])c1cccc(-c2nc(-c3ccccc3)c(-c3cccs3)[nH]2)c1	none
c1ccc(COc2ccc(OCCCNC3CCCC3)cc2)cc1	Kir21 inh -8.8 | hERG inh 47% | KCNK9 inh-2 inactive | Kir2-1 patch inh 26%
CCOC(=O)/C=C/[C@H]1CC2(CCO1)SCCCS2	none (no result: KCNK9 inh-1, KCNQ1 pot, hERG rescue, KCNQ1 block, Kir21 inh)
Cc1cccc(C)c1NC(=O)N1CCC(n2cnc3ccccc32)CC1	none
COc1ccc(CCNC2CCc3ccccc3C2)cc1 (stereo unspecified)	Kir21 inh -8.6 | hERG inh inactive | KCNK9 inh-2 inactive | Kir2-1 patch inh 37%
CCS(=O)(=O)c1ncc(Cl)c(C(=O)Nc2ccc(S(=O)(=O)N(C)c3ccccc3)cc2)n1	none
COC(=O)CCCC(=O)N1CCC(n2nccc2NC(=O)CCOc2ccccc2)CC1	none
O=S(=O)(c1ccccc1F)N1CCCc2ccccc21	Kir21 inh -6.1 | hERG inh inactive | KCNK9 inh-2 inactive | Kir2-1 patch inh 32%
Cc1ccc(N2CC(C(=O)NNC(=O)c3ccc(F)cc3)CC2=O)cc1 (stereo unspecified)	none (no result: KCNK9 inh-1, KCNQ1 pot, hERG rescue, KCNQ1 block, Kir21 inh)
CN(CCO)c1ccc(C(C(=O)c2ccccc2)c2ccc(N(C)CCO)cc2)cc1	none
CC(OC(=O)c1cccc(-n2cnnn2)c1)C(=O)Nc1cccc(Cl)c1 (stereo unspecified)	none | hERG inh inactive | KCNK9 inh-2 inactive | Kir2-1 patch inh inactive
Cn1c(=O)n(C)c2cc([N+](=O)[O-])c(N3CCN(C(=O)c4ccccc4Br)CC3)cc21	none
COc1ccc(CNCc2cccc(Oc3ccccc3)c2)cc1	Kir21 inh -14 | hERG inh inactive | KCNK9 inh-2 inactive | Kir2-1 patch inh 85%
CC(=O)N(CC(C)(C)CC=C(C)C)c1ccccc1	Kir21 inh -5.9 (no result: KCNK3 inh) | hERG inh inactive | KCNK9 inh-2 inactive | Kir2-1 patch inh 9.4%
CN(C)CCOCCOc1ccc(Cl)cc1C(C)(C)C	Kir21 inh -6 | hERG inh 47% | KCNK9 inh-2 inactive | Kir2-1 patch inh 37%
COc1cccc(CN(C)C(=O)Cc2c[nH]c3ccccc23)c1OC	none
O=S(=O)(NCc1csc(-c2cccs2)n1)c1ccc(Cl)cc1	Kir21 inh -11 | hERG inh inactive | KCNK9 inh-2 inactive | Kir2-1 patch inh 22%
COc1ccc(S(=O)(=O)N2CCc3ccccc32)cc1OC	Kir21 inh -6.2 | hERG inh inactive | KCNK9 inh-2 inactive | Kir2-1 patch inh 24%
COc1ccc(Br)cc1S(=O)(=O)N1CC(C)OC(C)C1 (stereo unspecified)	Kir21 inh -6.2 | hERG inh inactive | KCNK9 inh-2 inactive | Kir2-1 patch inh 26%
Cc1ccc(S(=O)(=O)CCCS(=O)(=O)c2ccc(C)cc2)cc1	Kir21 inh -5.7 | hERG inh inactive | KCNK9 inh-2 inactive | Kir2-1 patch inh 17%

Screens deposited in PubChem by Johns Hopkins Ion Channel Center.
